# ChEMBL document CHEMBL2146383, “Identification of an Orally Bioavailable, Potent, and Selective Inhibitor of GlyT1” (ACS Med Chem Lett, 2010)
# Active and inactive are the calls of the source.
# Columns and labels:
# Cytochrome P450 2C9 = Cytochrome P450 2C9 (Homo sapiens, UniProt P11712); test: Inhibition of CYP2C9; format: ADME
# [1] = molecular target: T1, Sodium- and chloride-dependent glycine transporter 1 (Homo sapiens, UniProt P48067); test: Inhibition of human GlyT1a after 15 mins
# T1 sequence (P48067 whole entry): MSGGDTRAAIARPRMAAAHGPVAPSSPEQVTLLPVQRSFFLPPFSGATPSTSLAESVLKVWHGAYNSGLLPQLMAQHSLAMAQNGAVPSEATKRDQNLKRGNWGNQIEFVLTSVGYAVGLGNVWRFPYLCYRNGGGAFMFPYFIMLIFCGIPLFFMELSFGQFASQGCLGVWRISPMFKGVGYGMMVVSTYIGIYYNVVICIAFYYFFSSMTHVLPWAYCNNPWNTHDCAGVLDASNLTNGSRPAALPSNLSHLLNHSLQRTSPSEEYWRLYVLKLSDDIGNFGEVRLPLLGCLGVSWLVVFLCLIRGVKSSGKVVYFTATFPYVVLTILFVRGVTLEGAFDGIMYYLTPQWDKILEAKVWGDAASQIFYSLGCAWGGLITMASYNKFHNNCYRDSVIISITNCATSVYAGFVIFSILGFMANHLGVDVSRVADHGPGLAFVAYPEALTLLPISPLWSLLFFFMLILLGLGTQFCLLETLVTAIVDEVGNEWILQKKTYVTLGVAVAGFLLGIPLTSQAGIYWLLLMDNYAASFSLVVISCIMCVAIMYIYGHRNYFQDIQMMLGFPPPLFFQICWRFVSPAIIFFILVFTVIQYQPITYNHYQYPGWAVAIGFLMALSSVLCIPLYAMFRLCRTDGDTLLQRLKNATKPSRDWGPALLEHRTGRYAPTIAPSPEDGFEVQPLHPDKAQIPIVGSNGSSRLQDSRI
# Method in brief: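 Human GlyT1, hGlyT1a isoform; IC50 taken as the average of at least two measurements.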
# [2] = Metabolic stability in human liver microsomes assessed as compound turnover at 1 uM after 15 mins; format: ADME, Microsome; details: read-out: Drug metabolism
# Method in brief: (§1)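 Test compound at 1 μM incubated with human or rat liver microsomes (0.5 mg/mL protein) at 37 °C for 15 min; turnover measured.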
# [3] = Metabolic stability in rat liver microsomes assessed as compound turnover at 1 uM after 15 mins; format: ADME, Microsome; details: read-out: Drug metabolism; method in brief: as §1
# [4] = Ratio of drug level in brain to plasma in rat at 10 mg/kg, po; format: ADME, organism-based; parameters: dose 10 mg/kg, route oral; details: read-out: BPR
# Brain = test: Receptor occupancy at Glyt1 in rat brain at 10 mg/kg, po; format: functional
# Cytochrome P450 2D6 = Cytochrome P450 2D6 (Homo sapiens, UniProt P10635); test: Inhibition of CYP2D6; format: ADME
# Sequence of Cytochrome P450 2D6 (P10635 whole entry): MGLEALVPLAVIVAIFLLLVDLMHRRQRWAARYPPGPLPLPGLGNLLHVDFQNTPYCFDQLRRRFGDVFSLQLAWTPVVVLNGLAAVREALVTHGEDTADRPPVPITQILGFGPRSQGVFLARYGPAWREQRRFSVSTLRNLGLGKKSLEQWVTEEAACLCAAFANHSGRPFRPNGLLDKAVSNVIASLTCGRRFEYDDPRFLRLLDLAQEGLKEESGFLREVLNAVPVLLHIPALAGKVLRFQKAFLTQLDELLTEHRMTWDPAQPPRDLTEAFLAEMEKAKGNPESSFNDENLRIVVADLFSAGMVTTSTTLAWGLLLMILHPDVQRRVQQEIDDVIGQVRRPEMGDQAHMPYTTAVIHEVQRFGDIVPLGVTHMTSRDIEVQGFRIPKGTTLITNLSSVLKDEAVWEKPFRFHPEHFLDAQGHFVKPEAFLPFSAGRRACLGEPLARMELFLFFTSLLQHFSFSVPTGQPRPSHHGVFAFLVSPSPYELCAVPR
# Plasma [5] = test: Receptor occupancy at Glyt1 in rat plasma at 10 mg/kg, po; format: functional
# Cytochrome P450 3A4 = Cytochrome P450 3A4 (Homo sapiens, UniProt P08684); test: Inhibition of CYP3A4; format: ADME
# Sequence of Cytochrome P450 3A4 (P08684 whole entry): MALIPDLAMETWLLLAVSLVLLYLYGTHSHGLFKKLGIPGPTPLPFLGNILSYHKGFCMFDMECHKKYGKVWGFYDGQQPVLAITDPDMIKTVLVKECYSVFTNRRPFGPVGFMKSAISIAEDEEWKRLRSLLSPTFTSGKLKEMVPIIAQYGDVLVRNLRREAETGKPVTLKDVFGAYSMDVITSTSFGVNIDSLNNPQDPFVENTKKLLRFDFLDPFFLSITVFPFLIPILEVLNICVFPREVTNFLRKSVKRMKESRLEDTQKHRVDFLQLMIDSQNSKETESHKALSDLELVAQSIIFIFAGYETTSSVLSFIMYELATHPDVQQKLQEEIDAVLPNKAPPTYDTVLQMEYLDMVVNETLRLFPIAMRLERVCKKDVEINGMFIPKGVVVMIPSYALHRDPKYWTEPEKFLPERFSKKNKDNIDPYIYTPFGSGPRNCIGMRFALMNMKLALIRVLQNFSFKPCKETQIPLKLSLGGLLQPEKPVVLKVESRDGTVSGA
# Liver = test: Covalent binding affinity at liver protein in rat at 20 mg/kg, po after 6 hrs; format: ADME, organism-based; parameters: dose 20 mg/kg, route oral; details: in vivo
# Method in brief: (§2)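 Rats dosed orally at 20 mg/kg; liver and plasma proteins sampled 6 h postdose; covalently bound drug-derived material expressed as pmol equiv/mg protein.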
# Plasma [6] = test: Covalent binding affinity in rat plasma at 20 mg/kg, po after 6 hrs; format: ADME, organism-based; parameters: dose 20 mg/kg, route oral; details: in vivo; method in brief: as §2
# [7] = Clearance in dog at 1 mg/kg, po and 1 mg/kg, iv; format: ADME, organism-based, Canis lupus familiaris; details: in vivo
# Method in brief: (§3)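 Dog PK: single 1.0 mg/kg dose given iv and po; oral dosing in 0.5% methocel suspension. Clearance, Vd(ss), half-life, oral bioavailability (F), Cmax (μM) and Tmax derived from the plasma profiles.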
# [8] = Half life in rat at 1 mg/kg, po and 1 mg/kg, iv; format: ADME, organism-based; details: in vivo
# Method in brief: (§4)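 Rat PK: 1.0 mg/kg iv and po, oral arm as 0.5% methocel suspension; plasma Cl, Vd(ss), T1/2, F, Cmax (μM) and Tmax determined.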
# Rattus norvegicus [9] = test: Inhibition of GlyTl in rat frontal cortex assessed as increase in extracellular glycine level at 20 mg/kg, po up to 4 hrs relative to baseline; format: functional; parameters: scale not given: the % may be the effect or the level left
# Method in brief: (§5)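 Microdialysis probe placed in rat frontal cortex; extracellular glycine sampled up to 4 h after oral dosing at 3 or 20 mg/kg; peak glycine efflux given as % of basal level, mean ± SEM.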
# [10] = Tmax in rat at 1 mg/kg, po and 1 mg/kg, iv; format: ADME, organism-based; details: in vivo; method in brief: as §4
# [11] = Volume of distribution at steady state in dog at 1 mg/kg, po and 1 mg/kg, iv; format: ADME, organism-based, Canis lupus familiaris; details: in vivo, read-out: Vdss; method in brief: as §3
# [12] = Volume of distribution at steady state in rat at 1 mg/kg, po and 1 mg/kg, iv; format: ADME, organism-based; details: in vivo, read-out: Vdss; method in brief: as §4
# Rattus norvegicus [13] = test: Covalent binding in rat at 20 mg/kg, po after 6 hrs; format: ADME, organism-based; parameters: dose 20 mg/kg, route oral; details: in vivo; method in brief: as §2
# Homo sapiens = species: Homo sapiens; test: Binding affinity to human P-gp
# [14] = Clearance in rhesus monkey at 1 mg/kg, po and 1 mg/kg, iv; format: ADME, organism-based, Macaca mulatta; details: in vivo
# Method in brief: (§6)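 Rhesus monkey pharmacokinetics after 1.0 mg/kg by both iv and oral routes; reported parameters are Cl, Vd(ss), T1/2, F, Cmax (μM) and Tmax.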
# [15] = Oral bioavailability in dog at 1 mg/kg; format: ADME, organism-based, Canis lupus familiaris; details: in vivo; method in brief: as §3
# [16] = Oral bioavailability in rat at 1 mg/kg; format: ADME, organism-based; details: in vivo; method in brief: as §4
# [17] = Tmax in rhesus monkey at 1 mg/kg, po and 1 mg/kg, iv; format: ADME, organism-based, Macaca mulatta; details: in vivo; method in brief: as §6
# Rattus norvegicus [18] = test: Inhibition of PCP-induced cognitive deficit in extra dimensional shift in intra/extra dimensional rat model of executive function at 3 mg/kg, po; format: functional, organism-based; parameters: dose 3 mg/kg
# Method in brief: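 Rats given subchronic PCP to impair attentional set shifting, then dosed 3 mg/kg po; all ID/ED discriminations run, with trials to criterion scored for the extra-dimensional shift; significance at p < 0.05 versus PCP and vehicle groups.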
# [19] = Clearance in rat at 1 mg/kg, po and 1 mg/kg, iv; format: ADME, organism-based; details: in vivo; method in brief: as §4
# [20] = Cmax in rat at 1 mg/kg, po and 1 mg/kg, iv; format: ADME, organism-based; details: in vivo; method in brief: as §4
# [21] = Cmax in rhesus monkey at 1 mg/kg, po and 1 mg/kg, iv; format: ADME, organism-based, Macaca mulatta; details: in vivo; method in brief: as §6
# Rattus norvegicus [22] = test: Inhibition of GlyTl in rat frontal cortex assessed as increase extracellular glycine level after 3 mg/kg, po up to 4 hrs relative to baseline; format: functional; parameters: scale not given: the % may be the effect or the level left; method in brief: as §5
# [23] = Half life in rhesus monkey at 1 mg/kg, po and 1 mg/kg, iv; format: ADME, organism-based, Macaca mulatta; details: in vivo; method in brief: as §6
# [24] = Half life in dog at 1 mg/kg, po and 1 mg/kg, iv; format: ADME, organism-based, Canis lupus familiaris; details: in vivo; method in brief: as §3
# Mus musculus = species: Mus musculus; test: Binding affinity to mouse P-gp
# [25] = Tmax in dog at 1 mg/kg, po and 1 mg/kg, iv; format: ADME, organism-based, Canis lupus familiaris; details: in vivo; method in brief: as §3
# [26] = Volume of distribution at steady state in rhesus monkey at 1 mg/kg, po and 1 mg/kg, iv; format: ADME, organism-based, Macaca mulatta; details: in vivo, read-out: Vdss; method in brief: as §6
# [27] = Oral bioavailability in rhesus monkey at 1 mg/kg; format: ADME, organism-based, Macaca mulatta; details: in vivo; method in brief: as §6
# Rhesus monkey = test: Receptor plasma occupancy at Glyt1 in rhesus monkey pons assessed as inhibition of [18F]MK-6577 uptake administered as iv bolus plus infusion by PET imaging; format: functional, Macaca mulatta
# Method in brief: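 Rhesus monkeys (~10 kg) sedated with ketamine 10 mg/kg im, induced with propofol 5 mg/kg iv, and maintained on propofol 0.4 mg/kg/min. Compound given iv as bolus plus infusion in EtOH:H2O:PEG400 (10:40:50); ~5 mCi [18F]MK-6577 injected 1 h into the infusion. Dynamic PET scans compared baseline and blockade uptake to derive an occupancy versus plasma concentration curve and plasma Occ50.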
# [28] = Cmax in dog at 1 mg/kg, po and 1 mg/kg, iv; format: ADME, organism-based, Canis lupus familiaris; details: in vivo; method in brief: as §3
# Sequence of Cytochrome P450 2C9 (P11712 whole entry): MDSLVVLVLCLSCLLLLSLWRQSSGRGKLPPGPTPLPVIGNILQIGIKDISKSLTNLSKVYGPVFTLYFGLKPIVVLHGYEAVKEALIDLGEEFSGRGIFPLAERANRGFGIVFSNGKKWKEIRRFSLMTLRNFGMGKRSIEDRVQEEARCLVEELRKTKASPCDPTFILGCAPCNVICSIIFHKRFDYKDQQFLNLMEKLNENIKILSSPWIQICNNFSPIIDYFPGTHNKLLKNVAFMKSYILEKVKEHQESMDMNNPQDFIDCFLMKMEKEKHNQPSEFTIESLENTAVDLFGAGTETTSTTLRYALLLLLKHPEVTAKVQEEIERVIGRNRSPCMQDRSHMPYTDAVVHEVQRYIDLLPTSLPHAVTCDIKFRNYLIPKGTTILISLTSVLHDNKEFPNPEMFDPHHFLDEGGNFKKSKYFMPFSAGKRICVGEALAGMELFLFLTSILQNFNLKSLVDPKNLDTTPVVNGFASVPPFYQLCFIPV
structure (smiles),measurement,setting,value
O=C(NC[C@]1(CC2CC2)CC[C@@H](S(=O)(=O)c2cnn[nH]2)CC1)c1ccc(Cl)cc1Cl,IC50,Cytochrome P450 2C9,10 nM
same,IC50,[1],3000 nM
CCS(=O)(=O)[C@H]1CC[C@@](CNC(=O)c2ccc(Cl)cc2Cl)(CC2CC2)CC1,IC50,[1],1320 nM
Cc1cc(S(=O)(=O)[C@H]2CC[C@@](CNC(=O)c3ccc(Cl)cc3Cl)(CC3CC3)CC2)no1,"metabolised at 0.25 h, 1 µM",[2],35%
same,"metabolised at 0.25 h, 1 µM",[3],51%
same,IC50,[1],8.6 nM
Cc1nnc(S(=O)(=O)[C@H]2CC[C@@](CNC(=O)c3ccc(Cl)cc3Cl)(CC3CC3)CC2)s1,IC50,[1],3330 nM
Cn1cc(S(=O)(=O)[C@H]2CC[C@](CNC(=O)c3ccc(Cl)cc3Cl)(CC3CC3)CC2)nn1,Kp,[4],0.16
same,Occ50,Brain,0.2 µM
same,IC50,Cytochrome P450 2D6,> 10000 nM
same,IC50,Cytochrome P450 2C9,> 10000 nM
same,Occ50,Plasma [5],1.2 µM
same,IC50,Cytochrome P450 3A4,> 10000 nM
Cc1cc(S(=O)(=O)[C@H]2CC[C@](CNC(=O)c3ccc(Cl)cc3Cl)(CC3CC3)CC2)no1,"metabolised at 0.25 h, 1 µM",[2],40%
same,"metabolised at 0.25 h, 1 µM",[3],41%
same,IC50,[1],7.3 nM
CS(=O)(=O)[C@H]1CC[C@](CNC(=O)c2ccc(Cl)cc2Cl)(CC2CC2)CC1,IC50,[1],3330 nM
CCCS(=O)(=O)[C@H]1CC[C@](CNC(=O)c2ccc(Cl)cc2Cl)(CC2CC2)CC1,"metabolised at 0.25 h, 1 µM",[2],55%
same,"metabolised at 0.25 h, 1 µM",[3],53%
same,IC50,[1],36.9 nM
CCS(=O)(=O)N1CCC(CNC(=O)c2ccc(Cl)cc2Cl)(CC2CC2)CC1,PB,Liver,153 pmolequiv/mg
same,Activity,Plasma [6],214 pmolequiv/mg
same,IC50,[1],26 nM
Cn1cc(S(=O)(=O)[C@H]2CC[C@@](CNC(=O)c3ccc(Cl)cc3Cl)(CC3CC3)CC2)nn1,Kp,[4],0.1
CCCS(=O)(=O)[C@H]1CC[C@@](CNC(=O)c2ccc(Cl)cc2Cl)(CC2CC2)CC1,IC50,[1],1630 nM
CCS(=O)(=O)[C@H]1CC[C@](CNC(=O)c2ccc(Cl)cc2Cl)(CC2CC2)CC1,IC50,[1],132 nM
Cc1ccc(S(=O)(=O)[C@H]2CC[C@@](CNC(=O)c3ccc(Cl)cc3Cl)(CC3CC3)CC2)nn1,"metabolised at 0.25 h, 1 µM",[2],35%
same,"metabolised at 0.25 h, 1 µM",[3],40%
same,IC50,[1],29 nM
O=C(NC[C@]1(CC2CC2)CC[C@H](S(=O)(=O)c2c[nH]nn2)CC1)c1ccc(Cl)cc1Cl,inhibition (INH),Cytochrome P450 2C9,Active
same,IC50,[1],3000 nM
O=C(NC[C@]1(CC2CC2)CC[C@H](S(=O)(=O)CC2CC2)CC1)c1ccc(Cl)cc1Cl,clearance,[7],4.9 mL/min/kg
same,half-life,[8],2.4 h
same,Activity,Rattus norvegicus [9],184%
same,"metabolised at 0.25 h, 1 µM",[2],35%
same,Tmax,[10],0.8 h
same,Vd,[11],3.1 L/kg
same,Kp,[4],2.3
same,Vd,[12],4.1 L/kg
same,PB,Rattus norvegicus [13],< 25 pmolequiv/mg
same,Activity,Homo sapiens,inactive
same,clearance,[14],24 mL/min/kg
same,"metabolised at 0.25 h, 1 µM",[3],40%
same,bioavailability,[15],48%
same,bioavailability,[16],65%
same,Occ50,Plasma [5],0.35 µM
same,Tmax,[17],2.7 h
same,inhibition,Rattus norvegicus [18],Active
same,clearance,[19],36 mL/min/kg
same,Cmax,[20],140 nM
same,Cmax,[21],40 nM
same,Activity,Rattus norvegicus [22],151%
same,half-life,[23],1.5 h
same,half-life,[24],10 h
same,Activity,Mus musculus,inactive
same,Tmax,[25],1 h
same,Vd,[26],2.3 L/kg
same,bioavailability,[27],2%
same,Occ50,Rhesus monkey,120 nM
same,Cmax,[28],1390 nM
same,IC50,[1],29 nM
O=C(NC[C@]1(CC2CC2)CC[C@H](S(=O)(=O)CC2CCC2)CC1)c1ccc(Cl)cc1Cl,IC50,[1],629 nM
